Screening results from PubChem.
Arr AP2 block = inhibitors of beta-arrestin/AP2 binding, primary screen, biochemical, GPCR trafficking, flow cytometry; beta-arrestin 1 C-terminal peptide binding to AP2 beta2-adaptin appendage (human); inhibition, % at 10 µM; AID 504490, 2011; hit rate 0.31% among 340,000; FITC-arrestin peptide / GST-AP2 beads; AP2 beta2 appendage carries R879A mutation;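 active = inhibition above a set limit, near 3 SD of compounds lacking own fluorescence, cut at about 54% in these data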
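Material – GST-tagged AP2 beta2-adaptin appendage (R879A) on 4 µm glutathione beads · Probe or stimulus – fluorescein-tagged arrestin peptide at 50 nM final · Timing – 12 min plus 1 h, RT · Detection – bead flow cytometry, FITC channel · Read-out basis – inhibition as reduced fluorescein signal on beads, percent · Medium – PBS plus Tween 20 (0.05%) and BSA (0.1%)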
ADAM17 inh = ADAM17 inhibitors, primary screen, biochemical, QFRET. recombinant ADAM17, EDANS/DABCYL FRET peptide cleavage. Disintegrin and metalloproteinase domain-containing protein 17 (Homo sapiens), P78536. hit rate 0.83% among 370,000. inhibition, % at 6.95 µM. AID 720648, 2013;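 active = inhibition above the mean of compounds lying between control limits plus 3 SD, set per campaign, cut at about 8.5% in these data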
ADAM10 inh = human ADAM10 inhibitors, primary screen, biochemical, QFRET, HTS; recombinant ADAM10, EDANS/DABCYL FRET peptide cleavage, 3 h; inhibition, % at 7 µM; hit rate 0.62% among 370,000; AID 720582, 2013;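 active = inhibition above a per-campaign cutoff equal to the mean of compounds falling between control-based bounds plus 3 SD, cut at about 20% in these data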
Target sequence (O14672 214-748 limits assumed): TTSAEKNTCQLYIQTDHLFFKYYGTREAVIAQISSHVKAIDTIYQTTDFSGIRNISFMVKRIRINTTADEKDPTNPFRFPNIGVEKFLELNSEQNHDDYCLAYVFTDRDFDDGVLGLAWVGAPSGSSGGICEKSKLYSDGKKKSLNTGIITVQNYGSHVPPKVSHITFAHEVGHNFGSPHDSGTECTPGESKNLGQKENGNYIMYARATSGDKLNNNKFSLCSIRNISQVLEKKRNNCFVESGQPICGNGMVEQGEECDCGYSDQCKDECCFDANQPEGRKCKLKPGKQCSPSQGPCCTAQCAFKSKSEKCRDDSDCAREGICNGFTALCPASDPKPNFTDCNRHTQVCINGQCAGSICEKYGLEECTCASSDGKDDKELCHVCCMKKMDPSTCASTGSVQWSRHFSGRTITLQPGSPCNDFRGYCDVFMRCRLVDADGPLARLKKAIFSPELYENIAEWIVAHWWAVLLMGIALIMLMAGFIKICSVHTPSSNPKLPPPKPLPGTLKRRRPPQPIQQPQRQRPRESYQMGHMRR
FAS TE block = FAS thioesterase domain inhibitors, primary screen, biochemical, fluorescence intensity, uHTS; recombinant FAS-TE, OMFH fluorogenic substrate, fluorescence endpoint; inhibition, % at 15 µM; hit rate 0.67% among 360,000;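 active = compounds whose normalised, plate-corrected inhibition of enzyme fluorescence in the single-dose primary screen is 50% or more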
CaV13 ICDI inh = Primary screen for inhibitors of IQ motif and Ca2+-dependent inactivation inhibitor domain binding in CACNA1D, Förster resonance energy transfer in living cells, …. inhibition, % at 12.3 µM. hit rate 0.098% among 340,000. HEK cells, CFP/YFP FRET ICDI-IQ, plate reader, 10 min; percent FRET-ratio fall versus neutral wells;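 active = mean replicate inhibition of at least 30% and at least 1% of replicates passing that level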
NRP1-CendR mod = modulators of CendR peptide binding to NRP-1, primary screen, biochemical, fluorescence polarization, uHTS | Neuropilin-1 (Homo sapiens), O14786 | inhibition, % at 25 µM | hit rate 0.85% among 360,000 | FAM-RPARPAR peptide binding to NRP-1 | AID 602438, 2012;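 active = inhibition or corrected inhibition above about 18%, plus a signal ratio from 0.5 to 1.5, limit read from the data, passing the limit was not always enough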
FAS-TE conf = FAS thioesterase domain inhibitors, confirmation, biochemical, fluorescence intensity, single concentration | shares compounds with FAS TE block | recombinant FAS-TE, OMFH fluorogenic substrate | inhibition, % at 15 µM | hit rate 45% among 2,300 | AID 624325, 2012;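 active = compounds inhibiting the enzyme by at least 50% at 15 µM in any one of the replicates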
Each line names hits and unclear results; the compound was inactive in the other large screens (follow-up assays come after a bar, where shown). This is a sample that favours compounds with a hit; in the whole collection about 2.9% have one here.

COc1ccc(-c2csc(NC(=O)c3ccccc3NS(=O)(=O)c3ccc(F)c(F)c3)n2)cc1	FAS TE block 58 | FAS-TE conf inactive
Cc1ccc(S(=O)(=O)N2[C@@H](c3ccc(C(C)(C)C)cc3)C(C(=O)O)=CC[C@H]2c2ccc(C(C)C)cc2)cc1	ADAM10 inh 21.9, FAS TE block 76.5 | FAS-TE conf inactive
C=CCn1c(=S)[nH]c2cc(C(=O)N3CCN(c4ccccc4OC)CC3)ccc2c1=O	FAS TE block 54.1 | FAS-TE conf 57.6
Cc1ccc(NC(=O)c2ccc3c(c2)OCCO3)cc1C	none
CC1(C)CC(=O)C2=C(C1)Nc1ccccc1NC2c1cccs1 (centres undefined)	none
Cc1ccccc1-c1cccc2c3c([nH]c12)[C@@H]1C[C@H]2[C@@H](CN1CC3)[C@H](C)ON2C	none (no result: Arr AP2 block, FAS TE block, CaV13 ICDI inh, NRP1-CendR mod)
COC(=O)N1C(=O)[C@](c2ccc(OC)cc2)(C(C)C)N1C(=O)OC	FAS TE block 71.7 | FAS-TE conf 82.4
O=C(OCc1ccc(Br)cc1)c1cc([N+](=O)[O-])ccc1N1CCOCC1	FAS TE block 73 (no result: Arr AP2 block) | FAS-TE conf inactive
COc1ccc(/C=C2\SC(=S)N(CCCC(=O)N3CCOCC3)C2=O)cc1OC	none
NC(=S)NN=Cc1cc(-c2cccc(N)c2)ccn1	none (no result: Arr AP2 block)
COc1ccc(OCC2CN(C3CCCC3)S(=O)(=O)CCO2)cc1 (centres undefined)	none (no result: Arr AP2 block, FAS TE block, NRP1-CendR mod)
N#Cc1c(/N=C/c2ccc(-c3ccc(C(=O)O)c(Cl)c3)o2)sc2c1CCCC2	FAS TE block 50 | FAS-TE conf inactive
Cc1c(C(=O)N2CCc3ccccc3C2)oc2ccc(S(=O)(=O)N3CC(C)CC(C)C3)cc12 (centres undefined)	FAS TE block 52.5 | FAS-TE conf inactive
Cc1ccc(S(=O)(=O)N(C)c2ccc(OCC(=O)Nc3nc4c(ccc5ccccc54)s3)cc2)cc1	none
CCOC(=O)c1c(NC(=O)c2ccc(N3C(=O)[C@@H]4[C@H](C3=O)[C@H]3C=C[C@@H]4C3)cc2)sc2c1CC(C)CC2 (some centres undefined)	FAS TE block 51.3 | FAS-TE conf inactive
O=C(/C=C/c1cn(-c2ccccc2)nc1-c1ccccc1)Nc1ccc(C(=O)O)cc1	none
CN(NC(=O)C(=O)NCc1ccco1)C(=O)NC1CCCCC1	none (no result: Arr AP2 block, FAS TE block, NRP1-CendR mod)
Cc1ccc(C(=O)C2CCN(C(=O)c3ccc(C)cc3)CC2)cc1	none
O=C(CSc1nnc(-c2ccccn2)n1Cc1ccco1)c1ccc(-c2ccccc2)cc1	FAS TE block 51 | FAS-TE conf inactive
O=C(CSc1nnc(-c2ccc(O)cc2)n1Cc1ccco1)c1ccccc1	none
O=C(Cn1nc2ccccc2n1)N/N=C/c1cc([N+](=O)[O-])ccc1O	FAS TE block 57.4 | FAS-TE conf 75.3
CC(=O)OCCCNc1cc(Sc2ccc(Cl)cc2)c2nonc2c1[N+](=O)[O-]	FAS TE block 62 | FAS-TE conf inactive
CC1CC(C)(C)CC2(C1)NC(=O)N(CC(=O)Nc1cc(C(F)(F)F)ccc1N1CCCCC1)C2=O (centres undefined)	FAS TE block 60.0 | FAS-TE conf inactive
Cc1nnc2nc(N)[nH]n2c1=O	none (no result: Arr AP2 block, FAS TE block, NRP1-CendR mod)
CCCCCn1c(CN2CCN(c3cccc(Cl)c3)CC2)nc2c1c(=O)n(C)c(=O)n2C	FAS TE block 79.0 (no result: CaV13 ICDI inh) | FAS-TE conf 35.3
CC(C)(C)c1ccc(C(=O)OCCNC(=O)c2c(Cl)nc3ccccn23)cc1	FAS TE block 65.9 | FAS-TE conf 74.9
CC(C)(C)c1ccc(/C=N/Nc2ccc(C(=O)O)cc2)cc1	FAS TE block 64 (no result: CaV13 ICDI inh) | FAS-TE conf 77
CCn1c(NC(=O)c2ccccc2)nc2ccccc21	none
O=C(NC1=C(Nc2ccc(Cl)cc2)C(=O)c2ccccc2C1=O)c1ccccc1	none
O=C(NC(NC(=S)Nc1c(Cl)cccc1Cl)C(Cl)(Cl)Cl)c1cccc([N+](=O)[O-])c1 (centres undefined)	FAS TE block 54.7 | FAS-TE conf inactive
O=C1C=C(c2ccc(Cl)c(C(F)(F)F)c2)C[C@@H](c2ccc(Cl)cc2)C1	FAS TE block 54.5 | FAS-TE conf inactive
COc1ccc2c(c1)C(=O)N1[C@H]3c4cc(OC)ccc4OC[C@@H]3[C@H](c3ccccc3)[C@]1(C)C(=O)N2	FAS TE block 72 | FAS-TE conf inactive
CCCCn1c(CCNC(=O)c2ccco2)nc2ccccc21	none
Cc1nc(N2CCN(c3ccccn3)CC2)c2c(C)c(C(=O)Nc3c(C)cc(Br)cc3C)sc2n1	FAS TE block 73.1 | FAS-TE conf inactive
COc1ccc(CNC(=O)OC2CC3CC2[C@H]2CCCCN2C3)cc1 (some centres undefined)	none (no result: Arr AP2 block, FAS TE block, CaV13 ICDI inh, NRP1-CendR mod)
COC(=O)N1C(=O)[C@](c2ccccc2)(C2CCCCC2)N1C(=O)OC	FAS TE block 79.8 | FAS-TE conf 94.7
CCC(NC(=O)CN1CCN(c2cccc(OC)c2)CC1)c1ccccc1 (centres undefined)	none (no result: Arr AP2 block, FAS TE block, CaV13 ICDI inh, NRP1-CendR mod)
Cc1ccc(C)c(S(=O)(=O)N2CCN(C(=O)Cc3ccc(S(=O)(=O)N4CCOCC4)s3)CC2)c1	FAS TE block 69.4 | FAS-TE conf 63.0
COC(=O)[C@]12C[C@H](CC(=O)N3CCN(C(=O)C4CC4)CC3)C(=O)N(CCC3=CCCCC3)C1=C[C@H](COCc1ccccc1)O[C@@H]2C	none (no result: Arr AP2 block, FAS TE block, NRP1-CendR mod)
O=S(=O)(Nc1nnc(C2CCCCC2)s1)c1ccc(F)cc1	none
O=C(O)c1ccc(NC(=O)c2cccc(S(=O)(=O)Nc3ccc(C(=O)O)cc3)c2)cc1	none
Cc1cccc(NC(=O)[C@@H]2CC(=O)O[C@@H]2c2ccccc2)c1C	none (no result: Arr AP2 block, FAS TE block, CaV13 ICDI inh, NRP1-CendR mod)
Cc1cc(=O)n2[nH]c(-c3ccc(C(C)(C)C)cc3)cc2n1	FAS TE block 63.1 | FAS-TE conf 44.3
